Measurements: ChEMBL document CHEMBL4004793, “Spoxazomicin D and Oxachelin C, Potent Neuroprotective Carboxamides from the Appalachian Coal Fire-Associated Isolate Streptomyces sp. RM-14-6” (J Nat Prod, 2017)
≈ marks a conversion by molar mass, not a printed value. Calls of active or inactive are those of the source. The rule behind the calls is not given here.

Tests used:
[1] = test system: Salmonella enterica; experiment: Antibacterial activity against Salmonella enterica ATCC 10708 up to 60 uM after 16 to 48 hrs; format: functional
Summary of the method: (§1)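 MIC determined after 16−48 h incubation, in triplicate, following earlier published protocols; kanamycin and ampicillin as positive controls for bacteria, amphotericin B for S. cerevisiae. S. aureus, S. enterica and S. cerevisiae strains from ATCC.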

[2] = test system: A549; experiment: Cytotoxicity against human A549 cells assessed as decrease in cell viability up to 20 uM after 48 hrs by resazurin assay; format: functional, cell-based
Summary of the method: (§2)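 A549 non-small-cell lung cells from ATCC, run in triplicate following earlier published protocols; actinomycin D as positive control.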

[3] = test system: Saccharomyces cerevisiae; experiment: Antifungal activity against Saccharomyces cerevisiae ATCC 204508 up to 60 uM after 16 to 48 hrs; format: functional; summary of the method: as §1
[4] = test system: Staphylococcus aureus; experiment: Antibacterial activity against Staphylococcus aureus ATCC 6538 up to 60 uM after 16 to 48 hrs; format: functional; summary of the method: as §1
[5] = test system: Escherichia coli; experiment: Antibacterial activity against Escherichia coli NRRL B-3708 up to 60 uM after 16 to 48 hrs; format: functional; summary of the method: as §1
[6] = test system: Micrococcus luteus; experiment: Antibacterial activity against Micrococcus luteus NRRL B-287 up to 60 uM after 16 to 48 hrs; format: functional; summary of the method: as §1
[7] = test system: Hippocampal neurone; experiment: Neuroprotective activity against EtOH-induced damage in Sprague-Dawley rat hippocampal neuron after 48 hrs by propidium iodide uptake assay; format: functional, cell-based
Summary of the method: (§3)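 Organotypic hippocampal slices from 8-day-old Sprague−Dawley rats in medium with 3.74 μM propidium iodide, with or without 100 mM EtOH plus test agent at varied concentrations, 48 h. Slices then imaged for propidium iodide uptake intensity as a marker of cell damage; post hoc statistical comparison vs control and vs EtOH.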

[8] = test system: Micrococcus luteus; experiment: Antibacterial activity against Micrococcus luteus NRRL B-287 after 16 to 48 hrs; format: functional; summary of the method: as §1
[9] = test system: HEK293; experiment: Modulation of unfolded protein response in HEK293 cells after 48 hrs by ASGR-Cluc secretion assay; conditions: Homo sapiens
[10] = test system: Salmonella enterica; experiment: Antibacterial activity against Salmonella enterica ATCC 10708 after 16 to 48 hrs; format: functional; summary of the method: as §1
[11] = test system: Saccharomyces cerevisiae; experiment: Antifungal activity against Saccharomyces cerevisiae ATCC 204508 after 16 to 48 hrs; format: functional; summary of the method: as §1
[12] = test system: A549; experiment: Cytotoxicity against human A549 cells assessed as decrease in cell viability after 48 hrs by resazurin assay; format: functional, cell-based; summary of the method: as §2
[13] = test system: Staphylococcus aureus; experiment: Antibacterial activity against Staphylococcus aureus ATCC 6538 after 16 to 48 hrs; format: functional; summary of the method: as §1
[14] = test system: Hippocampal neurone; experiment: Neuroprotective activity against EtOH-induced damage in Sprague-Dawley rat hippocampal neuron at 0.01 to 0.10 uM after 48 hrs by propidium iodide uptake assay; format: functional, cell-based; summary of the method: as §3
[15] = test system: Hippocampal neurone; experiment: Neuroprotective activity against EtOH-induced damage in Sprague-Dawley rat hippocampal neuron at 0.01 uM after 48 hrs by propidium iodide uptake assay; format: functional, cell-based; summary of the method: as §3

SMILES | Activity [1] | Activity [2] | Activity [3] | Activity [4] | Activity [5] | Activity [6] | also measured
O=CN(O)CCC[C@@H](NC(=O)[C@H](CO)NC(=O)[C@@H]1COC(c2ccccc2O)=N1)C(=O)NCCC(=O)N[C@@H]1CCCN(O)C1=O | inactive | inactive | inactive | inactive | inactive | inactive | Activity [7]: inactive
NC(=O)c1ccccc1O | inactive | inactive | inactive | inactive | inactive | inactive | –
CC1=CC(=O)C[C@]2(C)CC[C@@H](C(C)(C)O)C[C@@H]12 | inactive | – | inactive | inactive | inactive | inactive | –
CC(=O)NCCc1ccc(O)cc1 | inactive | inactive | inactive | inactive | inactive | inactive | –
CO[C@H]1CC[C@H](O[C@@H]2C[C@@H]([C@@H](C)/C=C(\C)C(=O)[C@H](C)C[C@H](C)C(=O)O)O[C@@]3(CC[C@@](C)([C@H]4CC[C@@H](C)[C@@]5(O[C@@H]([C@H]6O[C@@](O)(CO)[C@H](C)C[C@@H]6C)C[C@@H]5C)O4)O3)[C@@H]2C)O[C@@H]1C | – | – | – | – | – | – | MIC ([8]; Micrococcus luteus, NRRL B-287, read-out: MIC): 0.1 to 3 µM (≈ 0.0851 to 2.55 µg/mL); EC50 [9]: 38 nM; MIC ([10]; Salmonella enterica, ATCC 10708, read-out: MIC): 0.1 to 3 µM (≈ 0.0851 to 2.55 µg/mL); MIC [11]: 0.1 to 3 µM; IC50 ([12]; Homo sapiens, A549, 48 h): 1200 nM; MIC ([13]; Staphylococcus aureus, ATCC 6538, read-out: MIC): 0.1 to 3 µM (≈ 0.0851 to 2.55 µg/mL)
O=CN(O)CCC[C@@H](NC(=O)[C@H](CO)NC(=O)[C@H](CO)NC(=O)c1ccccc1O)C(=O)NCCC(=O)N[C@@H]1CCCN(O)C1=O | inactive | inactive | inactive | inactive | inactive | inactive | Activity [7]: inactive
CC(C)C[C@@H]1NC(=O)[C@H]2C[C@@H](O)CN2C1=O | inactive | inactive | inactive | inactive | inactive | inactive | –
NC(=O)c1ccc[nH]1 | inactive | inactive | inactive | inactive | inactive | inactive | –
NC(=O)Cc1ccccc1 | inactive | inactive | inactive | inactive | inactive | inactive | –
CO[C@H]1CC[C@H](O[C@@H]2C[C@@H]([C@@H](C)/C=C(\C)C(=O)[C@H](C)C[C@H](C)C(=O)[O-])O[C@@]3(CC[C@@](C)([C@H]4CC[C@@H](C)[C@@]5(O[C@@H]([C@H]6O[C@@](O)(CO)[C@H](C)C[C@@H]6C)C[C@@H]5C)O4)O3)[C@@H]2C)O[C@@H]1C.[Na+] | – | – | – | – | – | – | MIC [8]: 0.1 to 3 µM; EC50 [9]: 109 nM; MIC [10]: 0.1 to 3 µM; MIC ([11]; Saccharomyces cerevisiae, ATCC 204508, read-out: MIC): 0.1 to 3 µM; IC50 ([12]; a549): 1900 nM; MIC [13]: 0.1 to 3 µM
O=C(NC(CO)CO)c1ccccc1O | inactive | inactive | inactive | inactive | inactive | inactive | –
CNc1ccc(C(N)=O)cc1 | inactive | inactive | inactive | inactive | inactive | inactive | –
OC[C@@H]1COC(c2ccccc2O)=N1 | inactive | inactive | inactive | inactive | inactive | inactive | Activity [7]: inactive
N[C@@H](COC(=O)c1ccccc1O)C(=O)N[C@@H](CO)C(=O)N[C@H](CCCN(O)C=O)C(=O)NCCC(=O)N[C@@H]1CCCN(O)C1=O | inactive | inactive | inactive | inactive | inactive | inactive | Activity [14]: Active
C[C@H](CO)NC(=O)c1ccccc1O | inactive | inactive | inactive | inactive | inactive | inactive | –
C[C@@H](CO)NC(=O)c1ccccc1O | inactive | inactive | inactive | inactive | inactive | inactive | –
NC(=O)[C@@H]1COC(c2ccccc2O)=N1 | inactive | inactive | inactive | inactive | inactive | inactive | Activity [15]: Active
COC(=O)C1COC(c2ccccc2O)=N1 (configuration not stated) | inactive | inactive | inactive | inactive | inactive | inactive | –
